Assay results from ChEMBL document CHEMBL1781884, “Design, synthesis, and structure-activity relationship of tropane muscarinic acetylcholine receptor antagonists” (J Med Chem, 2009).

Experiments:
[1] = biological target: T1, Muscarinic acetylcholine receptor M3 (Homo sapiens, UniProt P20309); assay: Antagonist activity against human M3 receptor expressed in CHO cells assessed as inhibition of acetylcholine-induced calcium mobilization by FLIPR; format: functional, cell-based; settings: for Kb: read-out: pA2 (converted)
Target sequence in this assay (P20309 whole entry): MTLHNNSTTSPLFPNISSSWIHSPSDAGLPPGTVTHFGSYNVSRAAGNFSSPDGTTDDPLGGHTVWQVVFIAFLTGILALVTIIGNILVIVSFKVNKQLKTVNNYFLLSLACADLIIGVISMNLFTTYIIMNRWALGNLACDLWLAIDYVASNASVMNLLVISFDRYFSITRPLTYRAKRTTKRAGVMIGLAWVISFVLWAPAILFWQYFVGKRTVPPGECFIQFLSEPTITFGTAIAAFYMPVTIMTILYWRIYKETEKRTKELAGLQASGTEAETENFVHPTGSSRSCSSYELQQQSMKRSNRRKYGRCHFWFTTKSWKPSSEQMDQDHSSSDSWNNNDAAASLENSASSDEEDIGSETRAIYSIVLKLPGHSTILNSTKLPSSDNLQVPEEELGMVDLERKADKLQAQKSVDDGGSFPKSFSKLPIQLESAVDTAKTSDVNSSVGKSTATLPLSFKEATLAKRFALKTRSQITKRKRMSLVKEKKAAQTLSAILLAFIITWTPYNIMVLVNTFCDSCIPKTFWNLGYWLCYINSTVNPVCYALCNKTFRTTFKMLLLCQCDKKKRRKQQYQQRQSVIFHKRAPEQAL

Mus musculus [2] = assay: Inhibition of methacholine-induced bronchoconstriction in dosed BALB/c mouse assessed as respiratory values at 5 ug, intranasal at 24 hrs; format: functional
[3] = (§1) Oral bioavailability in rat at 5.8 mg/kg; format: ADME, organism-based; settings: in vivo
Summary of the method: (§2)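 Rat oral dosing at 5.8 mg/kg; percent bioavailability determined from plasma levels, individual animal values listed because of variability.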

Mus musculus [4] = species: Mus musculus; assay: Bronchorelaxant activity in methacholine-induced BALB/c mouse bronchus contraction model assessed as time to 50% loss of maximum protection at 5 ug, intranasally; format: functional
Summary of the method: (§3)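 Balb/C mice (n = 4 per group) dosed intranasally (50 μL, 10% DMSO vehicle); challenged 0.25-48 h later with 30 mg/mL methacholine aerosol for 2 min; Penh recorded over next 5 min, as ratio of post-drug to pre-drug Penh; duration taken as time to 50% loss of maximum protection.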

Mus musculus [5] = assay: Bronchorelaxant activity in intranasally dosed BALB/c mouse bronchus assessed as inhibition of methacholine-induced contraction; format: functional
[6] = biological target: T2, Muscarinic acetylcholine receptor M2 (Homo sapiens, UniProt P08172); assay: Displacement of [3H]N-methyl Scopolamine from human muscarinic M2 receptor expressed in CHO cells by scintillation proximity assay; format: cell-based
T2 sequence (P08172 whole entry): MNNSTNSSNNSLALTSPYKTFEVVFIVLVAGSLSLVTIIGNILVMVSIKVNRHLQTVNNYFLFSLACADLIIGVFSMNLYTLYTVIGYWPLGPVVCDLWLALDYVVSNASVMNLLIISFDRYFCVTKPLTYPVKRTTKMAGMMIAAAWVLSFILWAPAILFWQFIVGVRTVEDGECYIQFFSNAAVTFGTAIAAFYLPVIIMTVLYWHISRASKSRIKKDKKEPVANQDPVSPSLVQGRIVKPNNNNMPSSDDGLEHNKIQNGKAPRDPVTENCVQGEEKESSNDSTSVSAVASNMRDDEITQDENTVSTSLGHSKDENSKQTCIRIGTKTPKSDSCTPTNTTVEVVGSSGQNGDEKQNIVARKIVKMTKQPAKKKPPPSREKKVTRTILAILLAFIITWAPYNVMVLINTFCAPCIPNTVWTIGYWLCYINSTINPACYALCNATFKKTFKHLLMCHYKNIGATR
Summary of the method: (§4)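 Scintillation proximity binding on membranes from CHO cells expressing human M1, M2 or M3 receptor, competing against 0.5 nM [3H]-N-methylscopolamine; Ki reported, mean of two or more independent assays.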

[7] = Systemic plasma clearance in rat at 2.8 mg/kg, iv; format: ADME, organism-based; parameters: dose 2.8 mg/kg, route intravenous
[8] = biological target: T3, Muscarinic acetylcholine receptor M1 (Homo sapiens, UniProt P11229); assay: Displacement of [3H]N-methyl Scopolamine from human muscarinic M1 receptor expressed in CHO cells by scintillation proximity assay; format: cell-based; summary of the method: as §4
T3 sequence (P11229 whole entry): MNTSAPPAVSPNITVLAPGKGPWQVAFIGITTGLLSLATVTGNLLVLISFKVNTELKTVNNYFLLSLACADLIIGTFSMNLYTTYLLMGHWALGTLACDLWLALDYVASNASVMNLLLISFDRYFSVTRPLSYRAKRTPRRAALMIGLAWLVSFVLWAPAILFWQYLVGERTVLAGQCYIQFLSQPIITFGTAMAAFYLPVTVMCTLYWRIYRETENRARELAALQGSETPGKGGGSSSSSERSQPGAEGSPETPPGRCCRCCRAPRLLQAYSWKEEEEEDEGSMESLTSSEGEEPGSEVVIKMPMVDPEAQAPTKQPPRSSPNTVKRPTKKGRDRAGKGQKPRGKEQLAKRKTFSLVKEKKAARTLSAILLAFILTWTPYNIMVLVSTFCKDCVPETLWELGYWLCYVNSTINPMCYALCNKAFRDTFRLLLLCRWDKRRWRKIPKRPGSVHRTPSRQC

[9] = biological target: T1, Muscarinic acetylcholine receptor M3; assay: Antagonist activity at human muscarinic M3 receptor in human bronchus assessed as reversal time for 50% of carbachol-induced contraction to return to maximum relaxation at 10 nM; format: functional
Summary of the method: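 Human bronchial strips from primary, secondary or tertiary airways (autopsy) in organ baths on force-displacement transducers; preincubated 2 h with antagonist at 10 nM, then contracted with increasing carbachol. Antagonist then washed out, tissue superfused with carbachol-containing buffer and tension recovery followed over time; value is minutes to 50% reversal of antagonist blockade (Off t50).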
Target sequence in this assay (P20309 whole entry, looked up): as the sequence (P20309 whole entry) above

[10] = biological target: T1, Muscarinic acetylcholine receptor M3; assay: Antagonist activity at human muscarinic M3 receptor in human bronchus assessed as potency against carbachol-induced contraction; format: functional; settings: read-out: pA2 (converted)
Summary of the method: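 Human bronchial strips (primary, secondary or tertiary airways, obtained at autopsy) mounted in organ baths on force-displacement transducers; preincubated 2 h with antagonist, then given increasing carbachol concentrations; potency expressed as pA2.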
Target sequence in this assay (P20309 whole entry): as the sequence (P20309 whole entry) above

[11] = biological target: T1, Muscarinic acetylcholine receptor M3; assay: Displacement of [3H]N-methyl Scopolamine from human muscarinic M3 receptor expressed in CHO cells by scintillation proximity assay; format: cell-based; summary of the method: as §4
Target sequence in this assay (P20309 whole entry): as the sequence (P20309 whole entry) above

Rattus norvegicus = assay: as §1; format: ADME, organism-based; settings: in vivo, BLD = below limit of detection; summary of the method: as §2
[12] = Systemic plasma clearance in rat at 2.5 mg/kg, iv; format: ADME, organism-based; parameters: dose 2.5 mg/kg, route intravenous
Mus musculus [13] = species: Mus musculus; assay: Bronchorelaxant activity in methacholine-induced BALB/c mouse bronchus contraction model assessed as time to 50% loss of maximum protection at 0.5 ug, intranasally; format: functional; summary of the method: as §3
Mus musculus [14] = assay: Inhibition of methacholine-induced bronchoconstriction in dosed BALB/c mouse assessed as respiratory values at 50 ug, intranasal at 24 hrs; format: functional

Structure (SMILES)	IC50 [1]	Kb [1]	also measured
C[N+]1(C)[C@@H]2CC[C@H]1C[C@@H](CC(O)(c1ccc(F)c(F)c1)c1ccc(F)c(F)c1)C2	290 nM	–	–
C[N+]1(C)[C@@H]2CC[C@H]1C[C@@H](CC(O)(c1ccc(Cl)cc1)c1ccc(Cl)cc1)C2	74 nM	–	–
C[N+]1(C)[C@@H]2CCC[C@H]1C[C@H](C=C(c1cccs1)c1cccs1)C2.[Br-]	< 10 nM	1 nM	inhibition (INH) (Mus musculus [2]): 49%
CN1[C@@H]2CC[C@H]1C[C@@H](C(O)(c1ccccc1)c1ccccc1)C2	1500 nM	–	–
Cc1ccc(F)cc1C(O)(C[C@H]1C[C@H]2CC[C@@H](C1)[N+]2(C)C)c1cc(F)ccc1C	37 nM	–	–
C[N+]1(C)[C@@H]2CC[C@H]1C[C@@H](CC(O)(c1cccc(F)c1)c1cccc(F)c1)C2	11 nM	10 nM	–
C[N+]1(C)[C@@H]2CC[C@H]1C[C@@H](CC(CO)(c1ccccc1)c1ccccc1)C2	–	3.98 nM	–
CN1[C@@H]2CC[C@H]1C[C@@H](CC(O)(c1ccccc1)c1ccccn1)C2 (some centres not stated)	19 nM	–	–
Cc1ccccc1C(=C[C@H]1C[C@H]2CC[C@@H](C1)[N+]2(C)C)c1ccccc1C.[Br-]	< 10 nM	0.1 nM	inhibition (INH) (Mus musculus [2]): 91%
CN1[C@@H]2CC[C@H]1C[C@@H](CC(C#N)(c1ccccc1)c1ccccc1)C2	–	0.316 nM	–
CN1[C@@H]2CC[C@H]1C[C@@H](CCC(O)(c1ccccc1)c1ccccc1)C2	134 nM	–	–
Cc1c(F)cccc1C(O)(C[C@H]1C[C@H]2CC[C@@H](C1)[N+]2(C)C)c1cccc(F)c1C	65 nM	–	–
C[N+]1(C)[C@@H]2CC[C@H]1C[C@@H](CC(O)(c1cccc(Cl)c1)c1cccc(Cl)c1)C2	25 nM	–	–
C[N+]1(C)[C@@H]2CC[C@H]1C[C@@H](C=C(c1cccs1)c1cccs1)C2.[Br-]	< 10 nM	0.1 nM	bioavailability [3]: 2.4%; Time (Mus musculus [4]): 24 h; ED50 (Mus musculus [5]): 0.2 µg; Ki [6]: 0.73 nM; clearance [7]: 85 mL/min/kg; inhibition (INH) (Mus musculus [2]): 72%; Ki [8]: 0.38 nM; TIME [9]: 0.983 h; Kb [10]: 1 nM; Ki [11]: 0.45 nM
C[N+]1(C)[C@@H]2CCC[C@H]1C[C@@H](CC(O)(c1cccs1)c1cccs1)C2.[I-]	< 10 nM	2 nM	inhibition (INH) (Mus musculus [2]): 44%
C[N+]1(C)[C@@H]2CC[C@H]1C[C@@H](CC(C(N)=O)(c1ccccc1)c1ccccc1)C2.[I-]	< 10 nM	0.126 nM	inhibition (INH) (Mus musculus [2]): 90%

Structure (SMILES)	IC50 [1]	Kb [1]	also measured
C[N+]1(C)[C@@H]2CC[C@H]1C[C@@H](CC(C#N)(c1ccccc1)c1ccccc1)C2.[Br-]	–	–	F (Rattus norvegicus): BLD; ED50 (Mus musculus [5]): 0.01 µg; Ki [6]: 0.17 nM; clearance [12]: 74 mL/min/kg; Time (Mus musculus [13]): >24 h; TIME [9]: 1.42 h; Kb [10]: 0.1 nM; Ki [11]: 0.06 nM
CN1[C@@H]2CC[C@H]1C[C@@H](CC(O)(c1ccccc1)c1ccccc1)C2	973 nM	–	inhibition (INH) (Mus musculus [14]): >10%
CN1[C@@H]2CC[C@H]1C[C@@H](CC(O)(c1cccs1)c1cccs1)C2	< 10 nM	2.51 nM	inhibition (INH) (Mus musculus [14]): >10%
C[N+]1(C)[C@@H]2CCC[C@H]1C[C@H](CC(O)(c1ccccc1)c1ccccc1)C2.[Br-]	< 10 nM	1.58 nM	inhibition (INH) (Mus musculus [2]): 34%
CN1[C@@H]2CC[C@H]1C[C@@H](CC(C(N)=O)(c1ccccc1)c1ccccc1)C2	< 10 nM	0.1 nM	inhibition (INH) (Mus musculus [2]): >10%
Cc1cc(C(O)(C[C@H]2C[C@H]3CC[C@@H](C2)[N+]3(C)C)c2csc(C)c2)cs1	65 nM	–	–
Cc1ccccc1C(O)(C[C@H]1C[C@H]2CCC[C@@H](C1)[N+]2(C)C)c1ccccc1C	23 nM	–	–
C[N+]1(C)[C@@H]2CC[C@H]1C[C@@H](CC(O)(c1cccs1)c1cccs1)C2.[Br-]	< 10 nM	2.51 nM	inhibition (INH) (Mus musculus [2]): 19%
C[N+]1(C)[C@@H]2CC[C@H]1C[C@@H](C=C(c1ccccc1)c1ccccc1)C2.[Br-]	< 10 nM	5.01 nM	inhibition (INH) (Mus musculus [14]): 76%
COc1ccc(C(O)(C[C@H]2C[C@H]3CC[C@@H](C2)[N+]3(C)C)c2ccc(OC)cc2)cc1	> 10000 nM	–	–
CCC(O)(C[C@H]1C[C@H]2CC[C@@H](C1)N2C)c1ccccc1 (some centres not stated)	135 nM	–	–
C[N+]1(C)[C@@H]2CC[C@H]1C[C@@H](CC(O)(c1ccsc1)c1ccsc1)C2	17 nM	–	–
COc1ccccc1C(O)(C[C@H]1C[C@H]2CC[C@@H](C1)[N+]2(C)C)c1ccccc1OC	> 10000 nM	–	–
Cc1ccccc1C(O)(C[C@H]1C[C@H]2CC[C@@H](C1)[N+]2(C)C)c1ccccc1C.[Br-]	10 nM	5.01 nM	inhibition (INH) (Mus musculus [2]): 34%
C[N+]1(C)[C@@H]2CC[C@H]1C[C@@H](CC(O)(c1cc(F)cc(F)c1)c1cc(F)cc(F)c1)C2	112 nM	–	–
C[N+]1(C)[C@@H]2CC[C@H]1C[C@@H](CC(O)(c1ccccc1)c1ccccc1)C2.[Br-]	–	–	inhibition (INH) (Mus musculus [14]): 62%
